Measurements pooled from the literature.
Protocols differ between the studies behind these lines.
Target: Dual specificity mitogen-activated protein kinase kinase 1 (MAP2K1, Homo sapiens, UniProt Q02750)

| SMILES | read-out | mode | technique | concentration | measurement | value |
| --- | --- | --- | --- | --- | --- | --- |
| CC(C)CC(=O)N1CCc2nc(-c3ccc(Br)cc3)nc(N(C)Cc3ccccc3)c2C1 | cell-free assay | – | competition with immobilised ligand | 0.1 µM | remaining binding | 100% |
| COc1cc(Nc2cnc(C#N)c(O[C@H](C)CN(C)C)n2)ncc1-c1cnn(C)c1 | enzyme activity | inhibitor | radiometric | 1 µM | remaining activity | 80% |
| C[C@@H]1CN(c2cc(-c3nn(C)c4ccc(OC5(C)CC5)cc34)ncn2)C[C@H](C)O1 | cell-free assay | – | competition with immobilised ligand | 1 µM | remaining binding | 74% |
| Nc1ncnc2occ(-c3ccc(NC(=O)Nc4cc(C(F)(F)F)ccc4F)cc3)c12 | cell-free assay | inhibitor | – | 20 µM | remaining signal | 9.3% |
| CC(C)(C)C(=O)c1sc(NC2CCCCC2)nc1N | enzyme activity | inhibitor | – | 10 µM | remaining activity | 94% |
| CC(C)c1ccc(NC(=O)c2cccs2)c(-c2nc3ccccc3[nH]c2=O)c1 | enzyme activity | inhibitor | – | 1 µM | activity vs control | 112% |
| Nc1cnc(N2CCc3cc(S(=O)(=O)Nc4c(F)cc(Cl)cc4F)cc(N4CCCC4=O)c32)nc1 | cell-free assay | – | competition with immobilised ligand | 1 µM | remaining binding | 100% |
| CCN(CC)CCNC(=O)c1c(C)[nH]c(/C=C2\C(=O)Nc3ccc(F)cc32)c1C | enzyme activity | inhibitor | – | 10 µM | inhibition | 76% |
| Cc1[nH]c(/C=C2\C(=O)Nc3ccc(F)cc32)c(C)c1C(=O)N[C@H]1CCN(C(=O)N(C)C)C1 | enzyme activity | inhibitor | – | 1 µM | remaining activity | 59% |
| CCN(CC)Cc1cc(Nc2ccnc3cc(Cl)ccc23)ccc1O | cell-free assay | – | competition with immobilised ligand | 10 µM | remaining binding | 96% |
| CNC(=O)c1cc(Oc2ccc(NC(=O)Nc3ccc(Cl)c(C(F)(F)F)c3)cc2)ccn1 | enzyme activity | inhibitor | – | 10 µM | inhibition | 2% |
| CNCc1ccccc1-c1csc([C@H](C)Nc2nc(C)nc3cc(OC)c(OC)cc23)c1 | cell-free assay | – | competition with immobilised ligand | 1 µM | remaining binding | 100% |
| CCN(CC)CCNC(=O)c1c(C)[nH]c(/C=C2\C(=O)Nc3ccc(F)cc32)c1C | enzyme activity | inhibitor | – | 1 µM | remaining activity | 44% |
| O=C1NC(=O)c2cc(Nc3ccc(F)cc3)c(Nc3ccc(F)cc3)cc21 | cell-free assay | – | – | 0.5 µM | remaining signal | 103% |
| Nc1nc(Nc2ccccc2)sc1C(=O)c1c(F)cccc1F | enzyme activity | inhibitor | – | 10 µM | remaining activity | 96% |
| Nc1nc(Nc2ccc(S(N)(=O)=O)cc2)nn1C(=O)c1c(F)cccc1F | cell-free assay | – | – | 0.5 µM | remaining signal | 93.9% |
| CC(C)(C)c1nc2c(s1)c1nc(N)ncc1c1ccc(NS(=O)(=O)c3c(F)cccc3F)c(F)c12 | enzyme activity | inhibitor | radiometric | 1 µM | remaining activity | 79% |
| CN(C)C1CCN(CC#Cc2nn(C3CCCC3)c3nc(NCc4ccccc4)ncc23)C1 (stereo not drawn) | enzyme activity | inhibitor | FRET | 0.1 µM | inhibition | 9% |

| SMILES | read-out | mode | technique | concentration | measurement | value |
| --- | --- | --- | --- | --- | --- | --- |
| Cn1cnc(Br)c1C1=CN(c2ncnc3[nH]cnc23)CCS1 | enzyme activity | inhibitor | radiometric | 50 nM | inhibition | 17.1% |
| CN(c1ncccc1CNc1nc(Nc2ccc3c(c2)CC(=O)N3)ncc1C(F)(F)F)S(C)(=O)=O | enzyme activity | inhibitor | – | 1 µM | inhibition | 77.1% |
| CN([C@@H]1CCc2c(CC(=O)O)c3cc(S(C)(=O)=O)ccc3n2C1)S(=O)(=O)c1ccc(F)cc1 | cell-free assay | – | competition with immobilised ligand | 1 µM | remaining binding | 98% |
| CNCc1ccc(-c2cc(-c3nc(-c4ccc(S(=O)(=O)C(C)C)cc4)cnc3N)on2)cc1 | enzyme activity | inhibitor | – | 0.4 µM | inhibition | 12% |
| COc1cc2ncnc(Nc3ccc(Oc4ccccc4)c(C)c3C)c2cc1OC | enzyme activity | inhibitor | – | 1 µM | inhibition | 1% |
| Cc1ccc(C(=O)Nc2ccc(CN3CCN(C)CC3)c(C(F)(F)F)c2)cc1C#Cc1cnc2cccnn12 | enzyme activity | inhibitor | – | 23.5 nM | remaining activity | 100% |
| CSc1cccnc1N1CCN(Cc2nc3ccccc3[nH]2)CC1 | cell-free assay | – | competition with immobilised ligand | 1 µM | remaining binding | 79% |
| CC(C)(O)[C@H]1CC[C@H](Nc2ccc3ncc(-c4cccc(C(F)(F)F)c4)n3n2)CC1 | enzyme activity | inhibitor | – | 1 µM | remaining activity | 79.5% |
| COc1cccc(-c2cc(=O)c3ccccc3o2)c1N | cell-free assay | – | – | 0.5 µM | remaining signal | 69.1% |
| CC(C)(O)c1cncc(-c2nc3ccc(F)cc3n2C2CC2)c1 | cell-free assay | – | competition with immobilised ligand | 1 µM | remaining binding | 100% |
| O=C(CSc1nc2nccnc2c(=O)n1CCc1ccccc1)Nc1nccs1 | enzyme activity | inhibitor | – | 10 µM | inhibition | -2% |
| CN(C(=O)c1ccccc1)c1cc(N(C)c2ccc3c(c2)CCc2ccc(C(=O)NCCN4CCOCC4)cc2C3=O)ccc1F | cell-free assay | – | competition with immobilised ligand | 1 µM | remaining binding | 100% |
| Cc1sc(C(=O)NC2COC2)cc1-n1cc(NC(=O)Nc2c(F)cccc2Cl)cn1 | enzyme activity | inhibitor | – | 10 µM | remaining activity | 95.5% |
| Cn1c(=O)n(-c2ccc(C(C)(C)C#N)cc2)c2c3cc(-c4cnc5ccccc5c4)ccc3ncc21 | enzyme activity | inhibitor | – | 10 µM | remaining activity | 116% |
| Cc1ccc(Nc2nccc(N(C)c3ccc4c(C)n(C)nc4c3)n2)cc1S(N)(=O)=O | enzyme activity | inhibitor | – | 0.3 µM | inhibition | -5% |
| Cc1ccc(C(=O)NCc2ccsc2)cc1C#Cc1cn(C(C)C)c2ncnc(N)c12 | enzyme activity | inhibitor | – | 1 µM | activity vs control | 93% |
| Oc1cccc(-c2nc(N3CCOCC3)c3oc4ncccc4c3n2)c1 | enzyme activity | inhibitor | – | 10 µM | remaining activity | 105% |
| FC(F)(F)Oc1cccc(-c2cnc3ccc(-c4ccncc4)nn23)c1 | enzyme activity | inhibitor | radiometric | 5 µM | activity vs control | 73% |
